Molecules are shown by their SMILES.

Drawing on ChEMBL document CHEMBL4513216, “Probing the Open Global Health Chemical Diversity Library for Multistage-Active Starting Points for Next-Generation Antimalarials” (ACS Infect Dis, 2020), this text covers cytotoxicity for 99 molecules.

The data set in a line: Toxicity liver stage against HepG2, at 10uM. The format is cell-based. More on the design: test concentration 10 uM, cell line HepG2-A16-CD81EGFP. Particulars: human, HepG2-A16-CD81EGFP cells; read-out: INHIBITION
In a few lines:
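Uninfected HepG2-A16-CD81EGFP cells, 3 × 10^3 per well, 1536-well, plated on prespotted compound at 10 μM final, parasite-free screening media added to match infected plates; puromycin 10 μM positive, DMSO 0.5% negative; run in parallel with 48 h PbLuc assay at 37 °C, 5% CO2; viability by CellTiter-Glo luminescence, normalized to controls.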
For the molecule `Cc1ccc(CNC2(Cc3cc(C(C)(C)O)on3)COC2)o1`, the cytotoxicity at 10 µM was -1.18%.
In the case of `Cc1ccc(-n2nc(C)c3c(C)cc(OCC(=O)NC(C)C)nc32)cc1` it was -3.61%.
`COc1c(C(=O)N2CCOCC2)cnc2c1c(C)nn2C`: the cytotoxicity at 10 µM was 1.64%.
In the case of `CNC(=O)CN1C(=O)CCC12CCCN(CCc1ccccc1)C2` (centres undefined) it was 1.35%; in that of `CC(=O)N1CCCC2(CCN(c3ccccc3)C2=O)C1` (centres undefined), 1.91%.
As for `Cc1cc(C(=O)N2CC[C@@H](O)[C@@H]2Cc2ccccc2)no1`, the cytotoxicity at 10 µM is -1.36%.
In the case of `CS(=O)(=O)N1CCCC12CCCN(c1nccs1)C2` (centres undefined) it was 4.92%; in that of `CCN1CCC2(COCc3c(C)nc(N(C)C)nc32)C1` (centres undefined), 5.76%.
The same measure for `CCn1c(SCC(=O)N2CCOCC2)nc2cc(C)[nH]c2c1=O`: 7.72%; for `CCn1c(=O)c2cc(S(N)(=O)=O)ccc2n(CC)c1=O`: -13.4%.
On to `CC(C)c1cc2c(s1)NC(c1ccccn1)NC2=O` (centres undefined), for which the cytotoxicity at 10 µM is -0.378%.
For the molecule `Fc1cccc(Cl)c1CNCCCOc1ccccn1`, the cytotoxicity at 10 µM was -3.33%.
Take `CCCC(=O)NCCCn1ncc2c(C)cccc21`: the cytotoxicity at 10 µM was 8.6%.
In the case of `CC(C)CNC(=O)c1nnsc1-c1ccccc1` it was 10.3%; in that of `COc1ccc(C2CN(c3cc(C)ncn3)CCN2C(C)=O)cc1` (centres undefined), 0.23%; in that of `COCCC(=O)NCCc1nc(N(C)C)ncc1-c1ccncc1`, 1.68%.
The same measure for `CNC(=O)c1ccc(C2CN(Cc3ccc(F)cc3)CCO2)nc1` (centres undefined): -0.378%; for `CC(C)c1nc(O)c2nnn(C[C@H]3CCCN(Cc4cccs4)C3)c2n1`: 10.8%; for `COc1ccc(N2CCN(C(=O)OC(C)(C)C)C(C(=O)O)C2)cc1` (centres undefined): -0.318%.
In the case of `CC(=O)N1CCC(c2ccnc(Nc3cc(C(F)(F)F)ccn3)n2)C1` (centres undefined) it was 11%; in that of `COCC(=O)N1CC(c2csc(NC(C)=O)n2)C1`, -8.8%; in that of `CC1(C(=O)N2CCOCC2)CN(Cc2cccnc2)CCO1` (centres undefined), -9%.
`Cc1c(C(=O)N2CCCC(n3nnc4cc(F)ccc43)C2)cnn1C` (centres undefined): the cytotoxicity at 10 µM is -18.3%.
In the case of `Cc1cn[nH]c1C1CCCCN1C(=O)CCc1ccc(F)cc1` (centres undefined) it was 1.52%; in that of `COC(=O)CC(NC(=O)c1cccc(N2CCCC2=O)c1)C(=O)OC` (centres undefined), -55.6%.
In the case of `CC1CCN(C(=O)c2cn(-c3ccc(C(F)(F)F)cn3)nn2)CC1`, the cytotoxicity at 10 µM is -53.1%.
The same measure for `Cc1cc(C)n(CC(C)CNC(=O)NCc2ccco2)n1` (centres undefined): -2.58%; for `CC(C)N(C)C(=O)C1CSCN1S(=O)(=O)c1ccccc1F` (centres undefined): 8.65%.
On to `CCOCCN1CCN(c2ccc(C#N)cn2)CC1CC` (centres undefined), for which the cytotoxicity at 10 µM is 1.02%.
On to `CCn1cnnc1CNS(=O)(=O)N1CCCC1c1ccc(C)o1` (centres undefined), for which the cytotoxicity at 10 µM is -144%.
In the case of `Cc1ccc(NC(=O)NCC2CCS(=O)(=O)C2)cc1Cl` (centres undefined) it was 6.93%.
In the case of `CCN(CC)c1ccc(CNC(=O)N2CCC(C#N)CC2)cc1` it was -11.4%; in that of `COCCS(=O)(=O)NCc1ccc(N(C)C)c(C)c1`, -8.35%; in that of `CC(C)c1csc(C(=O)N(C)c2ccc(Br)cn2)n1`, 3.33%.
In the case of `Cc1oc(CNC(=O)Cc2ccc3ccccc3c2)cc1C(=O)O` it was 3.63%.
For `CC(C#N)(NC(=O)c1ccc(C#N)cc1)C1CC1` (centres undefined), the cytotoxicity at 10 µM is -3.67%.
For `COc1cc(C)ccc1OCCC(=O)N1CCC(N2CC=CC2)C1` (centres undefined), the cytotoxicity at 10 µM turned out to be 6.99%.
With `Cn1cc(C(=O)N2CCCC2c2ccc3c(c2)OCO3)ccc1=O` (centres undefined), the cytotoxicity at 10 µM was -14.8%.
The same measure for `CCOCCCC(=O)NCc1ccnc(N2CCN(C)CC2)c1`: -10.9%; for `CCN(Cc1ccco1)C(C)c1nc(C(C)(C)C)no1` (centres undefined): 0.623%.
In the case of `CNS(=O)(=O)CC(=O)N1CCCc2cc(Br)ccc21`, the cytotoxicity at 10 µM was -12.5%.
`CC(C)(C(=O)NCCCC(N)=O)c1cccc(Br)c1`: the cytotoxicity at 10 µM stood at 4.23%.
Take `O=C(Nc1cccc(F)c1)C1CCN(Cc2noc(C3CC3)n2)CC1`: the cytotoxicity at 10 µM amounted to 13.2%.
In the case of `CCn1cc(S(=O)(=O)NCC(OC)c2ccccc2)cn1` (centres undefined), the cytotoxicity at 10 µM came to 1.64%.
In the case of `Fc1cccnc1N1CCCC(c2nccs2)C1` (centres undefined) it was 1.48%.
In the case of `CCc1nccn1C1CCCN(C(=O)c2ccn(C)c(=O)c2)C1` (centres undefined) it was 17%; in that of `CCCS(=O)(=O)N1CCC(NC(=O)c2cc(CC)c(C)s2)CC1`, -4.61%; in that of `Cc1ccc(NC(=O)Cc2c(C)nc3c(c2C)c(=O)[nH]n3C)cc1F`, 6.87%.
Take `N#Cc1cccc(OCCN2CCCC2C(=O)NCC(F)(F)F)c1` (centres undefined): the cytotoxicity at 10 µM was -5.88%.
Turning to `CN(C(=O)CN1CCCC1c1cnn(C)c1)C(C)(C)C#N` (centres undefined), the cytotoxicity at 10 µM was -1.37%.
With `CCOCC(=O)N1CC(=O)Nc2cc(Br)ccc21`, the cytotoxicity at 10 µM is 8.09%.
As for `CCC(CC)(CNC(=O)NC1CCCC1(C)C)S(C)(=O)=O` (centres undefined), the cytotoxicity at 10 µM was found to be 9.18%.
Regarding `CCSc1ccc(C(C)NC(=O)CCS(C)(=O)=O)cc1` (centres undefined), the cytotoxicity at 10 µM came out at 2.18%.
Regarding `CC(C)N(Cc1cccnc1)C(=O)CSc1ccc(C#N)cc1`, the cytotoxicity at 10 µM worked out at 3.18%.
For the molecule `O=C(NCc1cccnc1N1CCCCC1)c1ccc2cc[nH]c2c1`, the cytotoxicity at 10 µM turned out to be 4.1%.
For `CC(Nc1ccc(CCN2CCOCC2)cc1)C(=O)N(C)CCC#N` (centres undefined), the cytotoxicity at 10 µM is -8.93%.
As to `O=S(=O)(CC1CCOCC1)NCc1ccnc(O)c1`, the cytotoxicity at 10 µM is -5.47%.
The same measure for `CCOC(C)c1noc(CN(C)C(=O)c2cc3ccccn3c2)n1` (centres undefined): 7.17%; for `CS(=O)(=O)NCC(=O)NC1CCc2nccn2C1` (centres undefined): 16.2%; for `Cn1cccc1C1CCCN1C(=O)NCCCn1cccn1` (centres undefined): 19.2%.
In the case of `C[C@H](NS(C)(=O)=O)C(=O)NCc1cc(-c2ccco2)n[nH]1` it was -8.27%.
Turning to `CC(C)CNc1nccc(-c2cnc3sc(Cl)cn3c2=O)n1`, the cytotoxicity at 10 µM was -0.723%.
For `COCC(C)NCc1ccc2[nH]c(C)c(C)c2c1` (centres undefined), the cytotoxicity at 10 µM is -3.06%.
The same measure for `CSc1ccccc1C(=O)N(C)C1CCCN(CCc2ccccc2)C1` (centres undefined): -8.52%; for `CCn1cc(CN2CCC3(CC2)c2ccccc2CC3O)cn1` (centres undefined): 5.54%.
In the case of `Cc1ccc(N2CCN(C(=O)CCc3ccc(O)cc3)CC2=O)cc1`, the cytotoxicity at 10 µM was -2.36%.
As for `COc1cc(N2CCCC(c3nccn3Cc3cccnc3)C2)ncn1` (centres undefined), the cytotoxicity at 10 µM was -1.86%.
In the case of `Cc1[nH]ccc1C(=O)N1CCCC(c2ccc(C(=O)O)cc2)C1` (centres undefined) it was -0.591%; in that of `O=C(NC[C@@H]1CCCO1)c1ccc(S(=O)(=O)N[C@@H]2CCNC2)cc1`, -42.2%; in that of `O=C1NCC2(CCCN(c3ncnc4c3CCC4)CC2)O1` (centres undefined), -0.718%.
For the molecule `CCCS(=O)(=O)N1CCCC(c2cccc(C(=O)O)c2)C1` (centres undefined), the cytotoxicity at 10 µM was 6.09%.
The same measure for `Cc1cccc(Cn2cc(C)c(N)n2)c1`: -4.14%; for `CNc1cncc(C2CCCN2Cc2c[nH]cn2)n1` (centres undefined): 0.192%.
For `CC(=O)N(Cc1ncc(C(C)C)o1)C1CCN(Cc2cc(C)on2)C1` (centres undefined), the cytotoxicity at 10 µM was -6.78%.
In the case of `COCCCN1CCCC1c1noc(C2CC2)n1` (centres undefined) it was -11.5%; in that of `CNC(=O)COc1ccc(CNCc2c(C)nn(C)c2N(C)C)cc1`, -5.92%.
On to `OC(CNCCn1cccn1)c1ccc(C(F)(F)F)cc1` (centres undefined), for which the cytotoxicity at 10 µM is -5.4%.
In the case of `Cc1nn(C)c(C)c1C1CCCN1C(=O)c1cnccn1` (centres undefined), the cytotoxicity at 10 µM is -15.7%.
The same measure for `COc1c(C)cnc(CN(C)C(=O)c2ccccc2F)c1C`: -9.11%.
Consider `Cc1cnn(CCNCCCOc2ccccc2)c1`, for which the cytotoxicity at 10 µM is -11.8%.
With `COc1ccc(C(=O)NS(=O)(=O)c2ccc(C#N)cc2C(F)(F)F)cc1`, the cytotoxicity at 10 µM is -10.5%.
`O=C(NCc1cc[nH]n1)NCC(O)c1ccc(F)cc1F` (centres undefined): the cytotoxicity at 10 µM is 1.78%.
In the case of `CC(=O)N1CCCN(C(=O)NCCc2cc(Cl)cc(Cl)c2)CC1` it was 4.55%.
In the case of `Cc1ccc(N2CCCC(NCC(=O)Nc3cc(C)no3)C2)nn1` (centres undefined) it was 3.61%; in that of `CCNC(c1cccnc1)c1cc(C)cc(C)c1` (centres undefined), 2.77%; in that of `O=C(CCc1ccccc1)N1CCC(N2CCNC2=O)CC1`, 5.49%.
On to `CC(C)c1ccsc1C(=O)N1CCCN(Cc2cscn2)CC1`, for which the cytotoxicity at 10 µM amounted to 4.07%.
Turning to `CCN(CC)C(=O)C1CCC2(CCNCC2)CO1` (centres undefined), the cytotoxicity at 10 µM is -146%.
The same measure for `CC(=O)N1CCN(Cc2nccs2)CC2(CC(=O)N(C)C2)C1` (centres undefined): 3.03%.
In the case of `c1ccc(CN2CCCn3nnc(Cn4cccc4)c3C2)nc1` it was 8.37%.
Take `O=C(CN1CC(c2nc(Cc3ccccc3)no2)C1)NCC1CCCO1` (centres undefined): the cytotoxicity at 10 µM is -6.06%.
As for `c1csc(CN2CCc3onc(Cn4cccc4)c3C2)c1`, the cytotoxicity at 10 µM was found to be 6.59%.
In the case of `COc1cccc(CN2CCc3nc(C(N)=O)sc3CC2)c1` it was -3.79%; in that of `O=C(NCC1CCOCC1)[C@@H]1C[C@@H]2CCN(Cc3ccco3)C[C@H]2O1`, -8.09%.
In the case of `CCCNCc1cn(C)nc1-c1cccnc1` it was 6.36%; in that of `O=C(c1c[nH]cn1)N1CCC(F)(F)C2(CCN(c3ncccn3)C2)C1` (centres undefined), 9.76%.
In the case of `CC(C)NC(=O)N1CCOC2(CCCN(c3ncccc3F)C2)C1` (centres undefined), the cytotoxicity at 10 µM is -4.45%.
In the case of `COCC1Cn2nnc(-c3cnn(C)c3)c2CN1Cc1cccs1` (centres undefined) it was 6.24%; in that of `Cc1cnc(N2CC[C@H]3[C@@H]2CCC(=O)N3c2ccccc2)nc1`, 4.15%.
